Laboratory results: PMC3177973 (Biochemistry, 2011)

What was measured:
α-synuclein [1] = target: T1, α-synuclein (Homo sapiens, UniProt P37840); details: similar effect as WW2; cited from earlier work
α-synuclein [2] = target: T1, α-synuclein; assay: TEM imaging of α-syn aggregation assays; type: biochemical; details: 2 molar equivalents; images after 16–24 hrs; AA = amorphous aggregates
Procedure, shortened: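 Full-length 140-residue α-syn was expressed in E. coli BL21(DE3) and purified by anion exchange. It was used at 100 μM in 20 mM Tris-HCl pH 7.5, at 37 °C with vigorous stirring, with or without peptide. HFIP was added to 1.5 vol-% to start aggregation. After 16–24 h, a freshly agitated 5 μL aliquot was adsorbed on formvar/carbon-coated copper grids, negatively stained with 2% uranyl acetate and imaged by TEM.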

α-synuclein [3] = target: T1, α-synuclein; assay: α-syn aggregation assay, CD spectroscopy; type: biochemical; details: 2 molar equivalents; for β CD signal, % β, α-syn assay: at 16 h (no time printed for MrH3b); for Effect on course, onset or lag time of α-syn aggregation (in words): monitored by CD and ThT
Procedure, shortened: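 Recombinant full-length α-syn was expressed in E. coli BL21(DE3) and used at 100 μM in 20 mM Tris-HCl pH 7.5. Aggregation was started by HFIP addition (1.5 vol-% final) under continuous stirring at 37 °C, with or without inhibitor peptide and without ThT. Every 2–4 h, a 5 μL aliquot was diluted into 195 μL of 1.5% HFIP buffer (2.5 μM α-syn). Spectra were recorded in 0.1 cm cells to follow the random coil-to-β transition, corrected for inhibitor contribution.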

| Fibril Morphology (TEM), α-syn (α-synuclein [2]) | Time by which β CD signal appears, α-syn assay (α-synuclein [3]) | β CD signal, % β, α-syn assay (α-synuclein [3]) | β CD signal, α-syn assay (in words) (α-synuclein [3]; 100 μM α-syn, 1.5 vol-% HFIP) | Compound | Excess of inhibitor required for non-amyloid α-syn aggregates (α-synuclein [1]) | Effect on course, onset or lag time of α-syn aggregation (in words) (α-synuclein [3]) |
| --- | --- | --- | --- | --- | --- | --- |
|  |  |  |  | O=C(O[C@@H]1Cc2c(O)cc(O)cc2O[C@@H]1c1cc(O)c(O)c(O)c1)c1cc(O)c(O)c(O)c1 [EGCG, (−)-epigallocatechin-3-gallate] | 5 fold excess |  |
| Normal | β signal within 6 h, 100% 16 h hours | 100% |  | Ac-KIVTSAK [ssMrH] |  | no effects on the course of α-syn aggregation |
| Normal + AA |  | 80% | Helical at 4–6 hours 80 % β at 16 h | KKLTVWI [ssW] |  | delays aggregation (as monitored by CD) |
